Results taken from ChEMBL document CHEMBL3763086, “Salicylanilide N-monosubstituted carbamates: Synthesis and in vitro antimicrobial activity” (2016).

Tests used:
Assay type in all cases: functional
Staphylococcus aureus [1] = assay: Antibacterial activity against Staphylococcus aureus CCM 4516/08 after 24 hrs by microbroth dilution method; conditions: CCM 4516/08, 24 h
Procedure, shortened: (§1)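 Microbroth dilution modified per M07-A07 in Mueller-Hinton broth, pH 7.4 (±0.2). Inoculum in sterile water adjusted to 0.5 McFarland. MIC taken as growth reduction of at least 90% (IC90) versus control, read visually and at 540 nm after 24 and 48 h incubation in the dark.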

Staphylococcus aureus [2] = assay: Antibacterial activity against Staphylococcus aureus CCM 4516/08 after 48 hrs by microbroth dilution method; conditions: CCM 4516/08, 48 h
Procedure, shortened: (§2)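 Microdilution broth method modified after M07-A07 in Mueller-Hinton broth adjusted to pH 7.4 (±0.2). Inoculum prepared in sterile water to 0.5 McFarland (1.5 × 10^8 CFU/mL). MIC taken as growth reduction versus control (IC95 per table header), read visually and spectrophotometrically at 540 nm after 24 and 48 h incubation in the dark.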

Staphylococcus aureus [3] = assay: Antibacterial activity against methicillin-resistant Staphylococcus aureus H 5996/08 after 24 hrs by microbroth dilution method; conditions: H 5996/08, 24 h; procedure, shortened: as §2
Staphylococcus aureus [4] = assay: Antibacterial activity against methicillin-resistant Staphylococcus aureus H 5996/08 after 48 hrs by microbroth dilution method; conditions: H 5996/08, 48 h; procedure, shortened: as §2
[5] = test system: Staphylococcus epidermidis; assay: Antibacterial activity against Staphylococcus epidermidis H 6966/08 after 24 hrs by microbroth dilution method; conditions: H 6966/08, 24 h; procedure, shortened: as §1
[6] = test system: Staphylococcus epidermidis; assay: Antibacterial activity against Staphylococcus epidermidis H 6966/08 after 48 hrs by microbroth dilution method; conditions: H 6966/08, 48 h; procedure, shortened: as §1
Enterococcus sp. [7] = assay: Antibacterial activity against Enterococcus sp. J 14365/08 after 24 hrs by microbroth dilution method; conditions: J 14365/08, 24 h; procedure, shortened: as §1
Enterococcus sp. [8] = assay: Antibacterial activity against Enterococcus sp. J 14365/08 after 48 hrs by microbroth dilution method; conditions: J 14365/08, 48 h; procedure, shortened: as §1
Escherichia coli [9] = assay: Antibacterial activity against Escherichia coli CCM 4517 after 24 hrs by microbroth dilution method; conditions: CCM 4517, 24 h; procedure, shortened: as §1
Escherichia coli [10] = assay: Antibacterial activity against Escherichia coli CCM 4517 after 48 hrs by microbroth dilution method; conditions: CCM 4517, 48 h; procedure, shortened: as §1
Klebsiella pneumoniae [11] = assay: Antibacterial activity against Klebsiella pneumoniae D 11750/08 after 24 hrs by microbroth dilution method; conditions: D 11750/08, 24 h; procedure, shortened: as §1
Klebsiella pneumoniae [12] = assay: Antibacterial activity against Klebsiella pneumoniae D 11750/08 after 48 hrs by microbroth dilution method; conditions: D 11750/08, 48 h; procedure, shortened: as §1
Klebsiella pneumoniae [13] = assay: Antibacterial activity against ESBL-positive Klebsiella pneumoniae J 14368/08 after 24 hrs by microbroth dilution method; conditions: J 14368/08, 24 h; procedure, shortened: as §1
Klebsiella pneumoniae [14] = assay: Antibacterial activity against ESBL-positive Klebsiella pneumoniae J 14368/08 after 48 hrs by microbroth dilution method; conditions: J 14368/08, 48 h; procedure, shortened: as §1
Candida albicans [15] = assay: Antifungal activity against Candida albicans ATCC 44859 after 24 hrs by microbroth dilution method; conditions: ATCC 44859, 24 h
Candida albicans [16] = assay: Antifungal activity against Candida albicans ATCC 44859 after 48 hrs by microbroth dilution method; conditions: ATCC 44859, 48 h
Candida tropicalis [17] = assay: Antifungal activity against Candida tropicalis 156 after 24 hrs by microbroth dilution method; conditions: Candida tropicalis, 156, 24 h
Candida tropicalis [18] = assay: Antifungal activity against Candida tropicalis 156 after 48 hrs by microbroth dilution method; conditions: Candida tropicalis, 156, 48 h
Pichia kudriavzevii [19] = assay: Antifungal activity against Candida krusei E28 after 24 hrs by microbroth dilution method; conditions: E28, 24 h
Pichia kudriavzevii [20] = assay: Antifungal activity against Candida krusei E28 after 48 hrs by microbroth dilution method; conditions: E28, 48 h
Nakaseomyces glabratus [21] = assay: Antifungal activity against Candida glabrata 20/I after 24 hrs by microbroth dilution method
Nakaseomyces glabratus [22] = assay: Antifungal activity against Candida glabrata 20/I after 48 hrs by microbroth dilution method
Trichosporon asahii [23] = assay: Antifungal activity against Trichosporon asahii 1188 after 24 hrs by microbroth dilution method; conditions: Trichosporon asahii, 1188, 24 h
Trichosporon asahii [24] = assay: Antifungal activity against Trichosporon asahii 1188 after 48 hrs by microbroth dilution method; conditions: Trichosporon asahii, 1188, 48 h
Lichtheimia corymbifera [25] = assay: Antifungal activity against Absidia corymbifera 272 after 24 hrs by microbroth dilution method; conditions: Lichtheimia corymbifera, 272, 24 h
Lichtheimia corymbifera [26] = assay: Antifungal activity against Absidia corymbifera 272 after 48 hrs by microbroth dilution method; conditions: Lichtheimia corymbifera, 272, 48 h
[27] = test system: Trichophyton mentagrophytes; assay: Antifungal activity against Trichophyton mentagrophytes 445 after 72 hrs by microbroth dilution method; conditions: Trichophyton mentagrophytes, 445, 72 h
[28] = test system: Trichophyton mentagrophytes; assay: Antifungal activity against Trichophyton mentagrophytes 445 after 120 hrs by microbroth dilution method; conditions: Trichophyton mentagrophytes, 445, 120 h

Measured: MIC

O=C(NC1CCCCC1)Oc1ccc(Cl)cc1C(=O)Nc1ccc(Cl)cc1
1.95 µM: Staphylococcus aureus [1]
3.9 µM: Staphylococcus aureus [3]
0.98 µM: [5] | [6]
7.81 µM: Staphylococcus aureus [2] | [27] | [28]
125 µM: Pichia kudriavzevii [19] | Pichia kudriavzevii [20] | Trichosporon asahii [23] | Trichosporon asahii [24] | Lichtheimia corymbifera [25] | Lichtheimia corymbifera [26]
15.6 µM: Staphylococcus aureus [4]
> 125 µM: all other assays above
